Results taken from article PMC2233693 (The Journal of General Physiology, 2000).
Where a chain is given by its changes, count along the chain named. Read-outs that look alike come from different tables or passages of the source.

Columns and labels:
Assay type in all cases: biochemical
[1] = target: T1, E340G mutant bovine olfactory CNG channel (Bos taurus, UniProt Q03041, E340G); test: External Ca2+ blockage of single-channel current, outside-out patches; conditions: for n (single-channel Ca2+ blockage): Fig. 7 patch
T1 sequence (Q03041 1-663 E340G): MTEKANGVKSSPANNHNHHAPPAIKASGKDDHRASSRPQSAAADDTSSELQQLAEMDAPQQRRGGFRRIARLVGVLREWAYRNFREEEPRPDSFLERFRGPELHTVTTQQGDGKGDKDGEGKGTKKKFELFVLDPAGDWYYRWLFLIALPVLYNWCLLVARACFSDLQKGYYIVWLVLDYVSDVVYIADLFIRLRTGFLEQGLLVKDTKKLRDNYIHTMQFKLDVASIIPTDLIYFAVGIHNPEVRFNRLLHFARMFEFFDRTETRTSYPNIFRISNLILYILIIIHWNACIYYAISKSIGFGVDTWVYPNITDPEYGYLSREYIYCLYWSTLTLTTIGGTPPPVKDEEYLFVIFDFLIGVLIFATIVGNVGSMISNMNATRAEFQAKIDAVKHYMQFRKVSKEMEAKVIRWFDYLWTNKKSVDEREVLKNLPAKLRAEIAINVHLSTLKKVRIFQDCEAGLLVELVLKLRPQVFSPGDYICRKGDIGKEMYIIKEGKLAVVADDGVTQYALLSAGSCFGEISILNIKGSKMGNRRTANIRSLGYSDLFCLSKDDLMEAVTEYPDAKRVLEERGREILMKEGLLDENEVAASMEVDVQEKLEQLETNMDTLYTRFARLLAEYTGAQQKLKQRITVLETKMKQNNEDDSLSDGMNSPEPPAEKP
Procedure, shortened: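 Outside-out oocyte patches with cGMP in the pipette (wild-type 5 μM, E340G 1 mM) and increasing external Ca2+. Single-channel currents at +80 and −80 mV, filtered at 2 kHz, sampled at 10 kHz. Amplitudes from all-points histograms (30 s) fitted with summed Gaussians, normalised to divalent-free current, Hill-fitted for Ki and n. Two further patches per channel type.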

[2] = target: T2, E340Q mutant bovine olfactory CNG channel (Bos taurus, UniProt Q03041, E340Q); test: Estimate from current variance versus mean amplitude of macroscopic currents; conditions: estimated from variance/mean at various cGMP concentrations
T2 sequence (Q03041 1-663 E340Q): T1 sequence (Q03041 1-663 E340G) with G340Q
Procedure, shortened: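 Single-channel amplitude not directly measurable. Assuming a single open state, current amplitude and maximal open probability were estimated from the relation between current variance and mean amplitude of macroscopic currents recorded at various cGMP concentrations, in patches from mRNA-injected Xenopus oocytes.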

[3] = target: T3, E340D mutant bovine olfactory CNG channel (Bos taurus, UniProt Q03041, E340D)
T3 sequence (Q03041 1-663 E340D): T1 sequence (Q03041 1-663 E340G) with G340D

[4] = target: T3, E340D mutant bovine olfactory CNG channel; conditions: cGMP
[5] = target: T1, E340G mutant bovine olfactory CNG channel

SMILES | effect on single-channel amplitude ([1]; 1 or even 10 mM external Ca2+, 1 mM cGMP) | n (single-channel Ca2+ blockage) ([1]; +80 mV) | n (single-channel Ca2+ blockage) ([1]; −80 mV) | maximal open probability [2] | n(−80 mV), Hill coefficient ([3]; cGMP) | I(−80 mV)/I(+80 mV) ([3]; cGMP-gated current) | EC50 ([3]; read-out: K 1/2, cGMP, +80 mV) | EC50 ([3]; read-out: K 1/2, cGMP, −80 mV) | EC50 ([3]; read-out: K 1/2,cG, −80 mV, single patch, Fig. 1 fit) | n cG ([3]; −80 mV, single patch, Fig. 1 fit) | P max (+80 mV) [4] | P max (−80 mV) [4] | L, equilibrium gating constant ([4]; allosteric model fit, mean ± SD) | P max (+80 mV) ([5]; cGMP) | P max (−80 mV) ([5]; cGMP) | L, equilibrium gating constant ([5]; cGMP, allosteric model fit, mean ± SD) | EC50 ([5]; read-out: K 1/2 (single-channel open probability), cGMP, −80 mV, average) | EC50 ([5]; read-out: K 1/2,cG, −80 mV, single patch, Fig. 2 fit)
[Ca+2] [Ca^2+] | only slightly reduced | 0.7 | 0.8 |  |  |  |  |  |  |  |  |  |  |  |  |  |  | 
Nc1nc2c(ncn2[C@@H]2O[C@@H]3COP(=O)(O)O[C@H]3[C@H]2O)c(=O)[nH]1 [cGMP] |  |  |  | 0.9 | 2.6 ± 0.4 | 1.30 ± 0.10 | 4.8 ± 1.1 µM | 4.9 ± 1.1 µM | 4.5 µM | 2.7 | 0.985 ± 0.007 | 0.987 ± 0.007 | 66 ± 15 | 0.77 ± 0.08 | 0.79 ± 0.06 | 5.2 ± 1.3 | 14 ± 5 µM | 11.6 µM
